Reference: ChEMBL document CHEMBL1629431, “Synthesis and antitumor activity of some 2, 3-disubstituted quinazolin-4(3H)-ones and 4, 6- disubstituted- 1, 2, 3, 4-tetrahydroquinazolin-2H-ones” (2010)

Key:
Type in all cases: functional
NCI-H522 = test: Growth inhibition of human NCI-H522 cells at 10 uM after 48 hrs by coulter counter method; conditions: NCI-H522, 48 h, read-out: GI
Method in brief: (§1)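 Single high-dose NCI 60-cell-line panel screen across nine tumor subpanels. Test solutions (0.2 mL) were added in duplicate to wells holding 1.8 mL of culture at 6 × 10⁴ cells/mL. Controls got PBS and DMSO at identical dilutions. Incubation was 48 h at 37 °C in humidified 5% CO₂. Cells were diluted 10-fold in saline, Coulter-counted and dilution-corrected. Results were expressed as percent growth inhibition versus control.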

HL-60(TB) = test: Growth inhibition of human HL-60(TB) cells at 10 uM after 48 hrs by coulter counter method; conditions: HL-60, 48 h, read-out: GI
Method in brief: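 Part of the NCI 60-cell-line single-high-dose panel. Cells were seeded at 6 × 10⁴ cells/mL with test solution in duplicate wells, alongside PBS/DMSO controls at identical dilutions. Plates were held 48 h at 37 °C in a humidified 5% CO₂ incubator. Cells were then diluted 10-fold in saline and counted by Coulter counter, with counts corrected for dilution. Results are percent growth of treated cells, reported as GI %.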

HCT-116 = test: Growth inhibition of human HCT116 cells at 10 uM after 48 hrs by coulter counter method; conditions: HCT-116, 48 h, read-out: GI; method in brief: as §1
MDA-MB-231 = test: Growth inhibition of human MDA-MB-231 cells at 10 uM after 48 hrs by coulter counter method; conditions: MDA-MB-231, 48 h, read-out: GI; method in brief: as §1
A549 = test: Growth inhibition of human A549 cells at 10 uM after 48 hrs by coulter counter method; conditions: A549, 48 h, read-out: GI; method in brief: as §1
[1] = Growth inhibition of human […] cells at 10 uM after 48 hrs by coulter counter method; conditions: read-out: GI; method in brief: as §1
PC-3 = test: Growth inhibition of human PC3 cells at 10 uM after 48 hrs by coulter counter method; conditions: PC-3, 48 h, read-out: GI; method in brief: as §1
SN12C = test: Growth inhibition of human SN12C cells at 10 uM after 48 hrs by coulter counter method; conditions: read-out: GI; method in brief: as §1
SK-MEL-28 = test: Growth inhibition of human SK-MEL-28 cells at 10 uM after 48 hrs by coulter counter method; conditions: SK-MEL-28, 48 h, read-out: GI; method in brief: as §1
T47D = test: Growth inhibition of human T47D cells at 10 uM after 48 hrs by coulter counter method; conditions: read-out: GI; method in brief: as §1
MCF7 = test: Growth inhibition of human MCF7 cells at 10 uM after 48 hrs by coulter counter method; conditions: MCF7, 48 h, read-out: GI; method in brief: as §1
MDA-MB-468 = test: Growth inhibition of human MDA-MB-468 cells at 10 uM after 48 hrs by coulter counter method; conditions: MDA-MB-468, 48 h, read-out: GI; method in brief: as §1
OVCAR-4 = test: Growth inhibition of human OVCAR4 cells at 10 uM after 48 hrs by coulter counter method; conditions: OVCAR-4, 48 h, read-out: GI; method in brief: as §1
CAKI-1 = test: Growth inhibition of human Caki1 cells at 10 uM after 48 hrs by coulter counter method; conditions: CAKI-1, 48 h, read-out: GI; method in brief: as §1
SK-MEL-2 = test: Growth inhibition of human SK-MEL-2 cells at 10 uM after 48 hrs by coulter counter method; conditions: SK-MEL-2, 48 h, read-out: GI; method in brief: as §1
COLO 205 = test: Growth inhibition of human COLO205 cells at 10 uM after 48 hrs by coulter counter method; conditions: COLO 205, 48 h, read-out: GI; method in brief: as §1
K562 = test: Growth inhibition of human K562 cells at 10 uM after 48 hrs by coulter counter method; conditions: K562, 48 h, read-out: GI; method in brief: as §1
KM12 = test: Growth inhibition of human KM12 cells at 10 uM after 48 hrs by coulter counter method; conditions: KM12, 48 h, read-out: GI; method in brief: as §1
HOP-92 = test: Growth inhibition of human HOP92 cells at 10 uM after 48 hrs by coulter counter method; conditions: HOP-92, 48 h, read-out: GI; method in brief: as §1
IGROV-1 = test: Growth inhibition of human IGROV1 cells at 10 uM after 48 hrs by coulter counter method; conditions: IGROV-1, 48 h, read-out: GI; method in brief: as §1
U-251 = test: Growth inhibition of human U251 cells at 10 uM after 48 hrs by coulter counter method; conditions: U-251, 48 h, read-out: GI; method in brief: as §1
M14 = test: Growth inhibition of human M14 cells at 10 uM after 48 hrs by coulter counter method; conditions: M14, 48 h, read-out: GI; method in brief: as §1
NCI-H23 = test: Growth inhibition of human NCI-H23 cells at 10 uM after 48 hrs by coulter counter method; conditions: NCI-H23, 48 h, read-out: GI; method in brief: as §1
SF-539 = test: Growth inhibition of human SF539 cells at 10 uM after 48 hrs by coulter counter method; conditions: SF-539, 48 h, read-out: GI; method in brief: as §1
UACC-62 = test: Growth inhibition of human UACC62 cells at 10 uM after 48 hrs by coulter counter method; conditions: UACC-62, 48 h, read-out: GI; method in brief: as §1
MOLT-4 = test: Growth inhibition of human MOLT4 cells at 10 uM after 48 hrs by coulter counter method; conditions: MOLT-4, 48 h, read-out: GI; method in brief: as §1
[2] = Growth inhibition of human Hs 578T cells at 10 uM after 48 hrs by coulter counter method; conditions: read-out: GI; method in brief: as §1
SNB-75 = test: Growth inhibition of human SNB75 cells at 10 uM after 48 hrs by coulter counter method; conditions: SNB-75, 48 h, read-out: GI; method in brief: as §1
SF-268 = test: Growth inhibition of human SF268 cells at 10 uM after 48 hrs by coulter counter method; conditions: SF-268, 48 h, read-out: GI; method in brief: as §1
786-0 = test: Growth inhibition of human 786-0 cells at 10 uM after 48 hrs by coulter counter method; conditions: 786-0, 48 h, read-out: GI; method in brief: as §1
SK-OV-3 = test: Growth inhibition of human SKOV3 cells at 10 uM after 48 hrs by coulter counter method; conditions: SK-OV-3, 48 h, read-out: GI; method in brief: as §1
NCI-H226 = test: Growth inhibition of human NCI-H226 cells at 10 uM after 48 hrs by coulter counter method; conditions: NCI-H226, 48 h, read-out: GI; method in brief: as §1
OVCAR-8 = test: Growth inhibition of human OVCAR8 cells at 10 uM after 48 hrs by coulter counter method; conditions: OVCAR-8, 48 h, read-out: GI; method in brief: as §1
UO-31 = test: Growth inhibition of human UO31 cells at 10 uM after 48 hrs by coulter counter method; conditions: UO-31, 48 h, read-out: GI; method in brief: as §1
BT-549 = test: Growth inhibition of human BT549 cells at 10 uM after 48 hrs by coulter counter method; conditions: BT-549, 48 h, read-out: GI; method in brief: as §1
CCRF-CEM = test: Growth inhibition of human CCRF-CEM cells at 10 uM after 48 hrs by coulter counter method; conditions: read-out: GI; method in brief: as §1
HT-29 = test: Growth inhibition of human HT-29 cells at 10 uM after 48 hrs by coulter counter method; conditions: HT-29, 48 h, read-out: GI; method in brief: as §1
SR = test: Growth inhibition of human SR cells at 10 uM after 48 hrs by coulter counter method; conditions: read-out: GI; method in brief: as §1
SF-295 = test: Growth inhibition of human SF295 cells at 10 uM after 48 hrs by coulter counter method; conditions: SF-295, 48 h, read-out: GI; method in brief: as §1

| SMILES | inhibition of growth at 10 µM (NCI-H522) | inhibition of growth at 10 µM (HL-60(TB)) | inhibition of growth at 10 µM (HCT-116) | inhibition of growth at 10 µM (MDA-MB-231) | inhibition of growth at 10 µM (A549) | inhibition of growth at 10 µM (PC-3) | inhibition of growth at 10 µM (SN12C) | inhibition of growth at 10 µM (SK-MEL-28) | inhibition of growth at 10 µM (T47D) | inhibition of growth at 10 µM (MCF7) | inhibition of growth at 10 µM (MDA-MB-468) | inhibition of growth at 10 µM (OVCAR-4) | inhibition of growth at 10 µM (CAKI-1) | inhibition of growth at 10 µM (SK-MEL-2) | inhibition of growth at 10 µM (COLO 205) | inhibition of growth at 10 µM (K562) | inhibition of growth at 10 µM (KM12) | inhibition of growth at 10 µM (HOP-92) | inhibition of growth at 10 µM (IGROV-1) | inhibition of growth at 10 µM (U-251) | other results |
| --- | --- | --- | --- | --- | --- | --- | --- | --- | --- | --- | --- | --- | --- | --- | --- | --- | --- | --- | --- | --- | --- |
| CSc1nc2ccccc2c(=O)n1-c1ccc(Cl)cc1 | 30% | 32% | 30% | 30% | 30% | 50.3% | 30% | 30% | 47% | 30% | 30% | 30% | 30% | 30% | 30% | 44.1% | 30% | 30% | 30% | 30% | inhibition of growth at 10 µM [1]: 35.8%; inhibition of growth at 10 µM (M14): 30%; inhibition of growth at 10 µM (NCI-H23): 30%; inhibition of growth at 10 µM (SF-539): 30%; inhibition of growth at 10 µM (UACC-62): 30%; inhibition of growth at 10 µM (MOLT-4): 31.4%; inhibition of growth at 10 µM [2]: 30%; inhibition of growth at 10 µM (SNB-75): 30%; inhibition of growth at 10 µM (SF-268): 30%; inhibition of growth at 10 µM (786-0): 30%; inhibition of growth at 10 µM (SK-OV-3): 30%; inhibition of growth at 10 µM (NCI-H226): 30%; inhibition of growth at 10 µM (OVCAR-8): 30%; inhibition of growth at 10 µM (UO-31): 30% |
| COc1ccc(C2NC(=O)Nc3ccc(C(=O)Nc4ccccn4)cc32)cc1 (stereo not given) | 30% | 30% | 30% | 30% | 30% | 30% | 30% | 30% | 37.6% | 30% | 30% | 30% | 30% | 30% | 30% | 30% | 30% | 30% | 30% | 30% | inhibition of growth at 10 µM (BT-549): 30%; inhibition of growth at 10 µM (CCRF-CEM): 30%; inhibition of growth at 10 µM (HT-29): 30%; inhibition of growth at 10 µM (M14): 30%; inhibition of growth at 10 µM (NCI-H23): 30%; inhibition of growth at 10 µM (SR): 30%; inhibition of growth at 10 µM (SF-539): 30%; inhibition of growth at 10 µM (UACC-62): 30%; inhibition of growth at 10 µM (MOLT-4): 30%; inhibition of growth at 10 µM [2]: 30%; inhibition of growth at 10 µM (SNB-75): 30%; inhibition of growth at 10 µM (SF-268): 30%; inhibition of growth at 10 µM (786-0): 30%; inhibition of growth at 10 µM (SK-OV-3): 30%; inhibition of growth at 10 µM (NCI-H226): 30%; inhibition of growth at 10 µM (OVCAR-8): 30%; inhibition of growth at 10 µM (UO-31): 34.3% |
| COc1ccc(C2NC(=O)Nc3ccc(CNc4ccccn4)cc32)cc1 (stereo not given) | 30% | 30% | 36.8% | 30.2% | 30% | 30% | 30% | 30% | 33.1% | 30% | 30% | 30% | 30% | 30% | 30% | 30% | 30% | 30% | 30% | 30% | inhibition of growth at 10 µM (BT-549): 30%; inhibition of growth at 10 µM (CCRF-CEM): 30%; inhibition of growth at 10 µM (HT-29): 30%; inhibition of growth at 10 µM (M14): 30%; inhibition of growth at 10 µM (NCI-H23): 30%; inhibition of growth at 10 µM (SR): 30%; inhibition of growth at 10 µM (SF-539): 30%; inhibition of growth at 10 µM (UACC-62): 30%; inhibition of growth at 10 µM (MOLT-4): 30%; inhibition of growth at 10 µM [2]: 30%; inhibition of growth at 10 µM (SNB-75): 30%; inhibition of growth at 10 µM (SF-268): 30%; inhibition of growth at 10 µM (786-0): 30%; inhibition of growth at 10 µM (SK-OV-3): 30%; inhibition of growth at 10 µM (NCI-H226): 30%; inhibition of growth at 10 µM (OVCAR-8): 30%; inhibition of growth at 10 µM (UO-31): 30% |
| COc1ccc(-n2c(Nc3cc(O)[nH]c(=O)n3)nc3ccccc3c2=O)cc1 | – | – | – | – | – | – | – | – | – | – | – | – | – | – | – | – | – | – | – | – | inhibition of growth at 10 µM (SF-295): 80.8% |
| CCn1c(Nc2cc(O)nc(S)n2)nc2ccccc2c1=O | – | – | – | – | – | – | – | – | – | – | – | – | – | – | – | – | – | – | – | – | inhibition of growth at 10 µM (SF-295): 59.9% |
